Measured values: ChEMBL document CHEMBL1129534, “Antitumor agents. 163. Three-dimensional quantitative structure-activity relationship study of 4'-O-demethylepipodophyllotoxin analogs using the modified CoMFA/q2-GRS approach” (J Med Chem, 1996)
“And” between values parts separate entries of the source, which are not always exact repeats. Identical values can stand only once.

molecular target: DNA topoisomerase II (Homo sapiens) (UniProt P11388+Q02880); assay: Compound tested for ability to form a cellular covalent topoisomerase II-DNA complex.; assay type: functional
How it was run: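 Read-out is intracellular covalent topoisomerase II–DNA complex formation, scored as the percentage of cellular protein–DNA complex formed (PCPDCF). For CoMFA modelling the values were transformed to ln(PCPDCF + 1).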

Compared with `COc1cc([C@@H]2c3cc4c(cc3[C@@H](NCc3cccc(Cl)c3)[C@H]3COC(=O)[C@H]23)OCO4)cc(OC)c1O`, `COc1cc([C@@H]2c3cc4c(cc3[C@@H](NCc3cccc(F)c3)[C@H]3COC(=O)[C@H]23)OCO4)cc(OC)c1O` is higher in Protein-DNA complex formation: 159% for the first, 216% for the second.

Going from `COc1cc([C@@H]2c3cc4c(cc3[C@@H](NC(=O)c3ccc(C#N)cc3)[C@H]3COC(=O)[C@H]23)OCO4)cc(OC)c1O` to `COc1cc([C@@H]2c3cc4c(cc3[C@@H](NC(=O)c3ccc(N)cc3)[C@H]3COC(=O)[C@H]23)OCO4)cc(OC)c1O`, the Protein-DNA complex formation falls from 159% to 120%.

First: COC(=O)c1cccc(N[C@@H]2c3cc4c(cc3[C@@H](c3cc(OC)c(O)c(OC)c3)[C@H]3C(=O)OC[C@@H]32)OCO4)c1
Second: COc1cc([C@@H]2c3cc4c(cc3[C@@H](Nc3cccc(O)c3)[C@H]3COC(=O)[C@H]23)OCO4)cc(OC)c1O
The Protein-DNA complex formation of the first is lower: 249% for the first, 290% for the second.

First: COc1cc(CN[C@@H]2c3cc4c(cc3[C@@H](c3cc(OC)c(O)c(OC)c3)[C@H]3C(=O)OC[C@@H]32)OCO4)cc(OC)c1
Second: COc1cc([C@@H]2c3cc4c(cc3[C@@H](NCc3ccc(F)cc3)[C@H]3COC(=O)[C@H]23)OCO4)cc(OC)c1O
The Protein-DNA complex formation of the first is lower: 144% for the first, 169% for the second.

Going from `CCOC(=O)c1ccccc1N[C@@H]1c2cc3c(cc2[C@@H](c2cc(OC)c(O)c(OC)c2)[C@H]2C(=O)OC[C@@H]21)OCO3` to `CCOC(=O)c1ccc(N[C@@H]2c3cc4c(cc3[C@@H](c3cc(OC)c(O)c(OC)c3)[C@H]3C(=O)OC[C@@H]32)OCO4)cc1`, the Protein-DNA complex formation rises from 4% to 207%.

First: COc1cc([C@@H]2c3cc4c(cc3[C@@H](Nc3cc(OC)c(OC)c(OC)c3)[C@H]3COC(=O)[C@H]23)OCO4)cc(OC)c1O
Second: COc1cc([C@@H]2c3cc4c(cc3[C@@H](Nc3cc(F)cc(F)c3)[C@H]3COC(=O)[C@H]23)OCO4)cc(OC)c1O
The Protein-DNA complex formation of the first is lower: 47% for the first, 115% for the second.

Going from `COc1cc([C@@H]2c3cc4c(cc3[C@@H](N)[C@H]3COC(=O)[C@H]23)OCO4)cc(OC)c1O` to `COc1cc([C@@H]2c3cc4c(cc3[C@H](N)[C@H]3COC(=O)[C@H]23)OCO4)cc(OC)c1O`, the Protein-DNA complex formation falls from 36.4% to 8%.

Going from `COc1cc([C@@H]2c3cc4c(cc3[C@@H](Nc3ccccc3)[C@H]3COC(=O)[C@H]23)OCO4)cc(OC)c1O` to `COc1cc([C@@H]2c3cc4c(cc3[C@@H](NCc3ccccc3)[C@H]3COC(=O)[C@H]23)OCO4)cc(OC)c1O`, the Protein-DNA complex formation falls from 243% to 181%.

Compared with `COc1cc([C@@H]2c3cc4c(cc3[C@@H](NC(=O)c3ccc(F)cc3)[C@H]3COC(=O)[C@H]23)OCO4)cc(OC)c1O`, `COc1cc([C@@H]2c3cc4c(cc3[C@@H](NC(=O)c3cccc(F)c3)[C@H]3COC(=O)[C@H]23)OCO4)cc(OC)c1O` is lower in Protein-DNA complex formation: 117% for the first, 116% for the second.

Compared with `COc1cc([C@@H]2c3cc4c(cc3[C@@H](O)[C@H]3COC(=O)[C@H]23)OCO4)cc(OC)c1O`, `COc1cc([C@@H]2c3cc4c(cc3[C@@H](NC[C@H](C)O)[C@H]3COC(=O)[C@H]23)OCO4)cc(OC)c1O` is higher in Protein-DNA complex formation: 42.2% for the first, 167% for the second.

Compared with `COc1cc([C@@H]2c3cc4c(cc3[C@@H](Nc3ccc(N)cc3)[C@H]3COC(=O)[C@H]23)OCO4)cc(OC)c1O`, `COc1cc([C@@H]2c3cc4c(cc3[C@@H](Nc3ccc(Cl)cc3)[C@H]3COC(=O)[C@H]23)OCO4)cc(OC)c1O` is lower in Protein-DNA complex formation: 330% for the first, 99% for the second.

Compared with `COc1cc([C@@H]2c3cc4c(cc3[C@@H](NCc3ccccc3[N+](=O)[O-])[C@H]3COC(=O)[C@H]23)OCO4)cc(OC)c1O`, `COc1cc([C@@H]2c3cc4c(cc3[C@@H](NCc3ccccc3F)[C@H]3COC(=O)[C@H]23)OCO4)cc(OC)c1O` is lower in Protein-DNA complex formation: 144% for the first, 126% for the second.

`COc1cc([C@@H]2c3cc4c(cc3[C@@H](OC(=O)c3ccc(N)cc3)[C@H]3COC(=O)[C@H]23)OCO4)cc(OC)c1O` and `COc1cc([C@@H]2c3cc4c(cc3[C@@H](OC(=O)c3ccccc3)[C@H]3COC(=O)[C@H]23)OCO4)cc(OC)c1O` are the same in Protein-DNA complex formation: 94% for the first, 94% for the second.

Going from `COc1cc([C@@H]2c3cc4c(cc3[C@@H](O[C@@H]3O[C@@H]5CO[C@@H](C)O[C@H]5[C@H](O)[C@H]3O)[C@H]3COC(=O)[C@H]23)OCO4)cc(OC)c1O` to `COc1cc([C@@H]2c3cc4c(cc3[C@@H](N[C@@H](C)CO)[C@H]3COC(=O)[C@H]23)OCO4)cc(OC)c1O`, the Protein-DNA complex formation rises from 100% to 162%.

Going from `COc1cc([C@@H]2c3cc4c(cc3[C@@H](Nc3ccc([N+](=O)[O-])cc3)[C@H]3COC(=O)[C@H]23)OCO4)cc(OC)c1O` to `COc1cc([C@@H]2c3cc4c(cc3[C@@H](NCc3ccc([N+](=O)[O-])cc3)[C@H]3COC(=O)[C@H]23)OCO4)cc(OC)c1O`, the Protein-DNA complex formation falls from 323% to 216%.

Going from `COc1cc([C@@H]2c3cc4c(cc3[C@@H](Sc3ccc(O)cc3)[C@H]3COC(=O)[C@H]23)OCO4)cc(OC)c1O` to `COc1cc([C@@H]2c3cc4c(cc3[C@@H](Oc3ccc(O)cc3)[C@H]3COC(=O)[C@H]23)OCO4)cc(OC)c1O`, the Protein-DNA complex formation rises from 10% to 34%.

Compared with `COc1cc([C@@H]2c3cc4c(cc3[C@@H](NC(=O)c3cccc([N+](=O)[O-])c3)[C@H]3COC(=O)[C@H]23)OCO4)cc(OC)c1O`, `COc1cc([C@@H]2c3cc4c(cc3[C@@H](NC(=O)c3ccc([N+](=O)[O-])cc3)[C@H]3COC(=O)[C@H]23)OCO4)cc(OC)c1O` is higher in Protein-DNA complex formation: 86% for the first, 160% for the second.

Compared with `COc1cc([C@@H]2c3cc4c(cc3[C@@H](Nc3cc(C(F)(F)F)cc(C(F)(F)F)c3)[C@H]3COC(=O)[C@H]23)OCO4)cc(OC)c1O`, `COc1cc([C@@H]2c3cc4c(cc3[C@@H](NCc3ccc(C(F)(F)F)cc3)[C@H]3COC(=O)[C@H]23)OCO4)cc(OC)c1O` is higher in Protein-DNA complex formation: 21% for the first, 99% for the second.

First: COc1cc([C@@H]2c3cc4c(cc3[C@@H](Nc3cccc(C#N)c3)[C@H]3COC(=O)[C@H]23)OCO4)cc(OC)c1O
Second: COc1cc([C@@H]2c3cc4c(cc3[C@@H](Nc3cccc(Cl)c3)[C@H]3COC(=O)[C@H]23)OCO4)cc(OC)c1O
The Protein-DNA complex formation of the first is higher: 137% for the first, 51% for the second.

`COc1cc([C@@H]2c3cc4c(cc3[C@@H](NC(=O)c3cccc(C#N)c3)[C@H]3COC(=O)[C@H]23)OCO4)cc(OC)c1O` and `COc1cc([C@@H]2c3cc4c(cc3[C@@H](NC(=O)c3cccc(N)c3)[C@H]3COC(=O)[C@H]23)OCO4)cc(OC)c1O` are the same in Protein-DNA complex formation: 149% for the first, 149% for the second.

Going from `COc1cc([C@@H]2c3cc4c(cc3[C@@H](Nc3ccc(Oc5ccccc5)cc3)[C@H]3COC(=O)[C@H]23)OCO4)cc(OC)c1O` to `COc1cc([C@@H]2c3cc4c(cc3[C@@H](Nc3ccc(F)cc3)[C@H]3COC(=O)[C@H]23)OCO4)cc(OC)c1O`, the Protein-DNA complex formation rises from 97% to 213%.

Compared with `CCCN[C@@H]1c2cc3c(cc2[C@@H](c2cc(OC)c(O)c(OC)c2)[C@H]2C(=O)OC[C@@H]21)OCO3`, `C=CCN[C@@H]1c2cc3c(cc2[C@@H](c2cc(OC)c(O)c(OC)c2)[C@H]2C(=O)OC[C@@H]21)OCO3` is higher in Protein-DNA complex formation: 69.7% for the first, 84.1% for the second.

First: COC(=O)c1ccc(N[C@@H]2c3cc4c(cc3[C@@H](c3cc(OC)c(O)c(OC)c3)[C@H]3C(=O)OC[C@@H]32)OCO4)cc1O
Second: COC(=O)c1cc(N[C@@H]2c3cc4c(cc3[C@@H](c3cc(OC)c(O)c(OC)c3)[C@H]3C(=O)OC[C@@H]32)OCO4)cc(C(=O)OC)c1
The Protein-DNA complex formation of the first is higher: 129% for the first, 50% for the second.

Going from `COc1cc([C@@H]2c3cc4c(cc3[C@@H](Nc3cc([N+](=O)[O-])ccc3O)[C@H]3COC(=O)[C@H]23)OCO4)cc(OC)c1O` to `COc1cc([C@@H]2c3cc4c(cc3[C@@H](Nc3cc(N)ccc3O)[C@H]3COC(=O)[C@H]23)OCO4)cc(OC)c1O`, the Protein-DNA complex formation falls from 15% to 11%.

Going from `COc1cc([C@@H]2c3cc4c(cc3[C@@H](Nc3cnc5ccccc5c3)[C@H]3COC(=O)[C@H]23)OCO4)cc(OC)c1O` to `COc1cc([C@@H]2c3cc4c(cc3[C@@H](Nc3cccc(N)c3)[C@H]3COC(=O)[C@H]23)OCO4)cc(OC)c1O`, the Protein-DNA complex formation rises from 123% to 140%.

Compared with `COc1cc([C@@H]2c3cc4c(cc3[C@@H](NCc3cccc(C#N)c3)[C@H]3COC(=O)[C@H]23)OCO4)cc(OC)c1O`, `COc1cc([C@@H]2c3cc4c(cc3[C@@H](NCc3ccc(C#N)cc3)[C@H]3COC(=O)[C@H]23)OCO4)cc(OC)c1O` is higher in Protein-DNA complex formation: 225% for the first, 284% for the second.

Compared with `COc1cc([C@@H]2c3cc4c(cc3[C@@H](Nc3cccc(CO)c3)[C@H]3COC(=O)[C@H]23)OCO4)cc(OC)c1O`, `COc1cc([C@@H]2c3cc4c(cc3[C@@H](Nc3ccccc3F)[C@H]3COC(=O)[C@H]23)OCO4)cc(OC)c1O` is lower in Protein-DNA complex formation: 235% for the first, 121% for the second.

First: COc1cc([C@@H]2c3cc4c(cc3[C@@H](NC(=O)c3ccccc3)[C@H]3COC(=O)[C@H]23)OCO4)cc(OC)c1O
Second: COc1cc([C@@H]2c3cc4c(cc3[C@@H](NC(=O)c3ccc(OC(C)=O)cc3)[C@H]3COC(=O)[C@H]23)OCO4)cc(OC)c1O
The Protein-DNA complex formation of the first is higher: 177% for the first, 137% for the second.

Going from `COc1cc([C@@H]2c3cc4c(cc3[C@@H](Nc3ccc5c(c3)OCCO5)[C@H]3COC(=O)[C@H]23)OCO4)cc(OC)c1O` to `COc1cc([C@@H]2c3cc4c(cc3[C@@H](Nc3ccc(N5CCOCC5)cc3)[C@H]3COC(=O)[C@H]23)OCO4)cc(OC)c1O`, the Protein-DNA complex formation falls from 279% to 140%.

Going from `COc1cc([C@@H]2c3cc4c(cc3[C@@H](Oc3ccc(F)cc3)[C@H]3COC(=O)[C@H]23)OCO4)cc(OC)c1O` to `COc1cc([C@@H]2c3cc4c(cc3[C@@H](Nc3ccccn3)[C@H]3COC(=O)[C@H]23)OCO4)cc(OC)c1O`, the Protein-DNA complex formation rises from 57% to 97%.

In the case of `COc1cc([C@@H]2c3cc4c(cc3[C@@H](NCCN(C)C)[C@H]3COC(=O)[C@H]23)OCO4)cc(OC)c1O`, the Protein-DNA complex formation is reported as 183% and 203%.
In the case of `COc1cc([C@@H]2c3cc4c(cc3[C@@H](Nc3ccc(C(=O)O)cc3)[C@H]3COC(=O)[C@H]23)OCO4)cc(OC)c1O`, the Protein-DNA complex formation is reported as 6.9% and 1.9%.
With `COc1cc([C@@H]2c3cc4c(cc3[C@@H](NCCN3CCCCC3)[C@H]3COC(=O)[C@H]23)OCO4)cc(OC)c1O` the Protein-DNA complex formation was 183% and 190%.
